According to ChEMBL document CHEMBL4024804 (J Med Chem, 2018):
Activity calls are given as the source filed them. The rule behind the calls is not given here.

What was measured:
Mus musculus = assay: Toxicity in nude mouse xenografted with human PC3-TxR cells assessed as decrease in body weight at 15 mg/kg, ip administered every other day for 2 weeks; type: organism-based; settings: in vivo, 336 h
[1] = Cytotoxicity against human DU145-TxR cells after 72 hrs by MTS assay; type: functional, cell-based
Outline: (§1)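 Cells treated 72 h at 10 concentrations, 0.03 nM–1 μM, n = 4. MTS read at 490 nm; IC50 by nonlinear regression. RI = resistant IC50 / parental IC50.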

[2] = Cytotoxicity against human PC3-TxR cells after 72 hrs by MTS assay; type: functional, cell-based; outline: as §1
PC-3 [3] = assay: Antitumor activity against human PC3 cells xenografted in nude mouse assessed as decrease in tumor volume at 15 mg/kg, ip administered every other day for 3 weeks; type: functional, organism-based
Outline: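 PC-3 cells (2.5 × 10^6) with Matrigel injected subcutaneously in dorsal flank of nude mice. At ~100 mm3, randomized (n = 8). Dosing ip every other day in 2:1 PEG300/PBS; vehicle PEG300/PBS 1:1. Caliper volume a × b2 × 0.5 three times weekly.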

A-375 [4] = assay: Induction of apoptosis in human A375 cells xenografted in nude mouse assessed as increase in cleaved caspase-3 levels at 15 mg/kg, ip administered every other day for 2 weeks by immunohistochemical analysis; type: functional, organism-based
Outline: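 Formalin-fixed, paraffin-embedded A375 xenograft tumors from mice dosed ip every other day (2:1 PEG300/PBS). Serial sections immunostained with rabbit anti-cleaved caspase 3 antibody by the ABC-DAB method.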

A-375 [5] = assay: Antitumor activity against human A375 cells xenografted in nude mouse assessed as tumor growth inhibition at 15 mg/kg, ip administered every other day for 2 weeks relative to control; type: functional; settings: A-375, ip, 336 h, read-out: TGI
Outline: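 Nude mice 6–8 weeks old; 2 × 10^6 A375 cells in FBS-free medium with Matrigel injected sc into dorsal flank. At about 100 mm3 mice were randomized, n = 8. Drug in 2:1 PEG300/PBS given ip every other day. Volume measured by caliper three times weekly (a × b2 × 0.5).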

PC-3 [6] = assay: Cytotoxicity against human PC3 cells after 72 hrs by MTS assay; type: functional, cell-based; settings: PC-3, 72 h; outline: as §1
PC3-TxR [7] = assay: Antitumor activity against human PC3-TxR cells xenografted in nude mouse assessed as decrease in tumor weight at 15 mg/kg, ip administered every other day for 3 weeks; type: functional, organism-based
Outline: (§2)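 Paclitaxel-resistant PC-3/TxR, kept drug-free at least 1 week beforehand, implanted subcutaneously (2.5 × 10^6 cells with Matrigel) in nude mice. Randomized at ~100 mm3 (n = 7). Dosing ip every other day in 2:1 PEG300/PBS. Volume by caliper (a × b2 × 0.5) three times weekly, tumors weighed at end. One-way ANOVA with Dunnett's test versus vehicle.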

PC3-TxR [8] = assay: Antitumor activity against human PC3-TxR cells xenografted in nude mouse assessed as decrease in tumor volume at 15 mg/kg, ip administered every other day for 3 weeks; type: functional, organism-based; outline: as §2
M14 = assay: Cytotoxicity against human M14 cells after 72 hrs by MTS assay; type: functional, cell-based; settings: M14, 72 h
Outline: (§3)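 Melanoma cells grown in DMEM with 10% FBS and seeded at 1800–3500 cells per well, then incubated overnight. Cells treated for 72 h with 10 concentrations from 0.03 nM to 1 μM, with DMSO vehicle, in four replicates. MTS added for at least 1 h at 37 °C and absorbance read at 490 nm. IC50 obtained by nonlinear regression.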

A-375 [9] = assay: Cytotoxicity against human A375 cells after 72 hrs by MTS assay; type: functional, cell-based; settings: A-375, 72 h; outline: as §3
RPMI-7951 [10] = assay: Cytotoxicity against human RPMI7951 cells after 72 hrs by MTS assay; type: functional, cell-based; settings: RPMI-7951, 72 h; outline: as §3
DU-145 = assay: Cytotoxicity against human DU145 cells after 72 hrs by MTS assay; type: functional, cell-based; settings: DU-145, 72 h; outline: as §1
Homo sapiens [11] = species on record: Homo sapiens; assay: Inhibition of tubulin polymerization in human WM164 cells assessed as fragmentation of microtubules at 100 nM after 18 hrs using DAPI by immunofluorescence-based confocal microscopic method; type: cell-based
Outline: (§4)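 WM164 cells on glass coverslips (125 000 cells/well), incubated overnight, treated 18 h with 100 nM compound or DMSO vehicle. Stained with anti-α-tubulin and Alexa Fluor 647 anti-mouse IgG, mounted in DAPI-containing medium, and imaged by confocal microscopy.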

[12] = Resistance index, ratio of IC50 for human DU145-TxR cells to IC50 for human DU145 cells; type: functional; outline: as §1
[13] = Resistance index, ratio of IC50 for human PC3-TxR cells to IC50 for human PC3 cells; type: functional
Outline: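 Cells were treated 72 h with 10 concentrations from 0.03 nM to 1 μM, four replicates, A490 read. IC50 by nonlinear regression. RI = IC50 resistant / IC50 parental.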

Homo sapiens [14] = species on record: Homo sapiens; assay: Inhibition of tubulin polymerization in human WM164 cells assessed as increase in cytoplasmic soluble tubulin levels at 100 nM after 18 hrs using DAPI by immunofluorescence-based confocal microscopic method; type: cell-based; outline: as §4
Homo sapiens [15] = species on record: Homo sapiens; assay: Inhibition of tubulin polymerization in human WM164 cells assessed as decrease in polymeric tubulin filaments at 100 nM after 18 hrs using DAPI by immunofluorescence-based confocal microscopic method; type: cell-based; outline: as §4
RPMI-7951 [16] = assay: Antimigratory activity in human RPMI7951 cells assessed as wound closure at 25 nM after 18 hrs (reference value: 71.8 +/- 1.8%); type: functional
RPMI-7951 [17] = assay: Antimigratory activity in human RPMI7951 cells at 5 nM after 18 hrs by wound healing assay; type: functional, cell-based
A-375 [18] = assay: Antimigratory activity in human A375 cells assessed as wound closure at 5 nM after 22 hrs (reference value: 60.7 +/- […]); type: functional
A-375 [19] = assay: Antimigratory activity in human A375 cells assessed as wound closure at 25 nM after 22 hrs (reference value: 60.7 +/- […]); type: functional
Liver = assay: Half life in human liver microsomes by UPLC-MS analysis; type: ADME, microsome
Outline: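 Compound at 10 mM in DMSO diluted into human liver microsomes (0.6381 mg/mL protein) in 0.1 M potassium phosphate pH 7.4 with EDTA. NADPH regenerating system added, incubated at 37 °C for 0–4 h in triplicate. Quenched with cold acetonitrile containing warfarin as internal standard, analysed by UPLC–MS SIR. ke from log-linear regression; t1/2 = ln 2/ke.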

A-375 [20] = assay: Antitumor activity against human A375 cells xenografted in nude mouse assessed as decrease in tumor weight at 30 mg/kg, ip administered every other day for 2 weeks; type: functional, organism-based; settings: 15 mg/kg, in the assay text read “at 15 mg/kg” for “at 30 mg/kg”
Outline: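 Nude mice (6–8 weeks) injected subcutaneously in dorsal flank with 2 × 10^6 A375 cells in Matrigel. At ~100 mm3, randomized (n = 8). Compound given ip every other day in 2:1 PEG300/PBS; vehicle equal parts PEG300/PBS. Tumors weighed at sacrifice; mean ± SEM, ANOVA with Dunnett's test versus vehicle.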

[21] = Acute toxicity in nude mouse administered as qd for 5 days; settings: in vivo
Outline: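 Nude mice, 6–8 weeks old; compound formulated in PEG300 and given as five continuous daily administrations, then monitored for acute toxicity. A single-dose acute MTD was estimated first.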

Tubulin (Sus scrofa) = assay: Inhibition of tubulin (porcine brain) polymerization measured every min for 50 mins
A-375 [22] = assay: Induction of morphological changes in human A375 cells xenografted in nude mouse assessed as less microvessel density at 15 mg/kg, ip administered every other day for 2 weeks by immunohistochemical analysis; type: functional, organism-based

Compound | IC50 (M14) | IC50 (A-375 [9]) | IC50 (RPMI-7951 [10]) | also measured
CC(=O)O[C@H]1C(=O)[C@@]2(C)[C@H]([C@H](OC(=O)c3ccccc3)[C@]3(O)C[C@H](OC(=O)[C@H](O)[C@@H](NC(=O)c4ccccc4)c4ccccc4)C(C)=C1C3(C)C)[C@]1(OC(C)=O)CO[C@@H]1C[C@@H]2O [PACLITAXEL] | – | – | – | Activity (Mus musculus): Toxic; IC50 [1]: > 1000 nM; IC50 [2]: 111 nM; Activity (PC-3 [3]): Active; Activity (A-375 [4]): Active; inhibition in vivo at 15 mg/kg (A-375 [5]): 76.5%; IC50 (PC-3 [6]): 3.7 nM; Activity (PC3-TxR [7]): inactive; Activity (PC3-TxR [8]): inactive
COc1ccc2c(c1)CCCN2c1nc(Cl)nc2c(C)csc12 | 52.6 nM | 49 nM | 91.3 nM | –
COc1cc(N(C)c2nc(Cl)nc3ncccc23)cc(OC)c1OC | > 1000 nM | > 1000 nM | > 1000 nM | –
CC(=O)O[C@@]12CO[C@@H]1C[C@H](O)[C@@]1(C)C(=O)[C@H](O)C3=C(C)[C@@H](OC(=O)[C@H](O)[C@@H](NC(=O)OC(C)(C)C)c4ccccc4)C[C@@](O)([C@@H](OC(=O)c4ccccc4)[C@H]21)C3(C)C [DOCETAXEL ANHYDROUS] | – | – | – | IC50 (DU-145): 0.1 nM; IC50 [1]: 352 nM; inhibition (Homo sapiens [11]): inactive; IC50 [2]: 27.9 nM; Ratio IC50 [12]: >3523; IC50 (PC-3 [6]): 0.5 nM; Ratio IC50 [13]: 55.8; inhibition (Homo sapiens [14]): inactive; inhibition (Homo sapiens [15]): inactive
COc1cc2c(c(OC)c1OC)-c1ccc(OC)c(=O)cc1[C@@H](NC(C)=O)CC2 [COLCHICINE] | – | – | – | Activity (RPMI-7951 [16]): 42.8%; Activity (RPMI-7951 [17]): inactive; Activity (A-375 [18]): 46%; Activity (A-375 [19]): 20.7%
CN(c1ccc2c(c1)OCO2)c1nc(Cl)nc2ncccc12 | 164 nM | 162 nM | 179 nM | –
COc1ccc2c(c1)CCCN2c1nc(C)nc2[nH]ncc12 | > 1000 nM | > 1000 nM | > 1000 nM | –
COc1ccc2c(c1)CCCN2c1nc(Cl)nc2c1cnn2C | > 1000 nM | > 1000 nM | > 1000 nM | –
COc1ccc2c(c1)OCCN2c1nc(Cl)nc2ncccc12 | 269 nM | 223 nM | 404 nM | –
COc1ccc2c(c1)CCCN2c1nc(Cl)nc2ncn(C)c12 | 41.2 nM | 39.6 nM | 58.9 nM | –
COc1ccc2c(c1)CCCN2c1nc(C)nc2onc(C)c12 | 18.8 nM | 16.1 nM | 17.6 nM | t1/2 (Liver): 51.6 min
COc1ccc2c(c1)CCCN2c1nc(Cl)nc2ccoc12 | 3.3 nM | 3.2 nM | 5.1 nM | t1/2 (Liver): 19.2 min; Activity (A-375 [20]): Active; MTD at 120 h [21]: 30 mg/kg; Activity (A-375 [4]): Active; inhibition in vivo at 15 mg/kg (A-375 [5]): 66.5%; inhibition (Tubulin (Sus scrofa)): Dose-dependent effect; Activity (A-375 [22]): Active
COc1ccc2c(n1)CCCN2c1nc(Cl)nc2ncccc12 | > 1000 nM | > 1000 nM | > 1000 nM | –
COc1ccc(N(C)c2nc(Cl)nc3ncccc23)cc1OC | 39.5 nM | 39 nM | 47.5 nM | –
COc1ccc2c(c1)C(=O)CCN2c1nc(Cl)nc2ncccc12 | > 1000 nM | > 1000 nM | > 1000 nM | –
COc1ccc2c(c1)C(O)CCN2c1nc(Cl)nc2ncccc12 (configuration not stated) | 52.6 nM | 36.1 nM | 41.9 nM | –
COc1ccc2c(c1)CCCN2c1nc(Cl)nc2cccnc12 | 4.2 nM | 4 nM | 4.4 nM | –
